Screens as filed in PubChem.
A selection: hits, their analogues and other compounds. The true share with any hit is near 3.8%.
NPY Y2 blocker – NPY-Y2 (human) receptor antagonism; NPY-Y2 expressing cells, antagonist mode; inhibition, % at 2.7 µM; 140,000 tested, 0.99% active; AID 793; in the data active means inhibition above about 17%;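 further: 0% = vehicle with agonist challenge and 100% = reference antagonist with challenge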
Target sequence (P49146 whole entry, looked up): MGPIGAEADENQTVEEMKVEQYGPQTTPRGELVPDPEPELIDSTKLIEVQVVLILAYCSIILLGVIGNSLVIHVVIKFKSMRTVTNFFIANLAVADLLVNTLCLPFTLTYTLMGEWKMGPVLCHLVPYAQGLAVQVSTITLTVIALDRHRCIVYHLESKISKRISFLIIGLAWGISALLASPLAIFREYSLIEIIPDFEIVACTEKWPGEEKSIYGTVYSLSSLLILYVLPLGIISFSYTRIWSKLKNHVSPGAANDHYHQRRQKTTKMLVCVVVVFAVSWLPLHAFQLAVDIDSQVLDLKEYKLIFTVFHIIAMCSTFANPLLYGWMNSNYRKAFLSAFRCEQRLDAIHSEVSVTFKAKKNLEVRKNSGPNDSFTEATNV
NPY-Y1 antag – NPY-Y1 (human) receptor antagonism | HEK293-CNG Y1 cells, membrane potential fluorescence; NPY at EC95, then isoproterenol | 200,000 tested, 1% active | inhibition, % at 3.6 µM | AID 1040;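 active means inhibition above the campaign mean inhibition of all tested compounds plus 3 SD, cut at about 20% in these data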;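 further: 0% = DMSO wells given NPY plus isoproterenol and 100% = isoproterenol alone without NPY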
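material = HEK293 cells with Y1 receptor plus CNG channel | also added = NPY 25 nM then isoproterenol 1 µM plus Ro 20-1724 25 µM | schedule = dye 3 h, compound 60 min room temperature, stimulation 45 min | measured by = membrane potential fluorescence | benchmarks = high control isoproterenol alone, low control NPY with isoproterenol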
Insulin prom inh – TRM-6 insulin promoter activity inhibition; 130,000 tested, 0.9% active; TRM-6 cells, insulin promoter-eGFP reporter, imaging; reporter expression induced with tamoxifen; inhibition, % at 2 µM;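 active means inhibition above the mean plus 3 SD, with well images judged a real hit on visual review, cut at about 60% in these data, passing the limit was not always enough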
RAM inhibit – inhibitors of the yeast RAM network; 190,000 tested, 1.8% active; inhibition, % at 50 µM; S. cerevisiae dse1pr::URA3 reporter, 5-FOA growth OD615, 2 d; analog-sensitive cbk1-as2 kinase mutant strain;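 active means inhibition above a set limit, 3 SD over mean compound inhibition, cut at about 8.4% in these data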;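 further: 0% = DMSO-only wells with no growth and 100% = 10 µM 1-NA-PP1 full growth; inhibition rescues growth on 5-FOA so higher OD means more RAM inhibition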
NPY1 pot ag – potentiators or agonists of human neuropeptide Y receptor Y1; NPY-Y1 expressing cells, potentiator/agonist activation; activation, % at 3.6 µM; AID 1304; P25929; 220,000 tested, 0.37% active; in the data active means activation above about 33%, passing the limit was not always enough;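 further: cells stimulated with NPY at EC10 then isoproterenol at EC100; 0% = low agonist plus stimulus and 100% = saturating agonist plus stimulus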
NPY2 pot ag – potentiates or activates human NPY-Y2 receptor; cells expressing NPY-Y2, potentiator/agonist read-out; 220,000 tested, 0.45% active; activation, % at 3.6 µM; in the data active means activation above about 27%;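 further: cells stimulated with NPY near EC25 plus isoproterenol at EC100; 0% = vehicle plus submaximal agonist and 100% = vehicle plus saturating agonist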
RAM efflux-def – restores 5-FOA growth of efflux-deficient yeast | AID 1305 | max inhibition, % | S. cerevisiae efflux-deficient reporter strain, 5-FOA growth OD615, 2 days | 1,200 tested, under 10 active | shares compounds with RAM inhibit; call rule not given here;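 further: plate controls were vehicle for no effect and reference inhibitor for full effect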
Active calls of the source: *; i = inactive; . = no result shown.

SMILES	NPY Y2 blocker	NPY-Y1 antag	Insulin prom inh	RAM inhibit	NPY1 pot ag	NPY2 pot ag	RAM efflux-def
CCOC(=O)CC(=O)CSc1nc(N)c(C#N)c(-c2ccc(Cl)cc2)c1C#N	-5	-3	.	13*	7	1	3
Cc1ccc(/C=C/C(=O)OCC(=O)Nc2ccccc2Sc2ccccc2)cc1	11	4	10	19*	7	3	6
Cc1c(Cl)cccc1NC(=O)COC(=O)c1c2c(nc3ccccc13)CCN(Cc1ccccc1)C2	12	8	-32	-1	-32	-2	.
Cn1nc(C(F)(F)F)c(/C=N/OC(=O)c2ccccc2Cl)c1SCc1ccccc1Cl	4	7	64	12*	10	-4	3
COC(=O)c1sccc1NC(=O)CSCCc1ccccn1	.	12	24	2	13	-9	.
COCCNC(=O)C(c1cccs1)N(Cc1cccs1)C(=O)Cn1nnc2ccccc21 (stereo not given)	-3	3	-100	2	-28	-3	.
COc1ccc(NC(=O)Nc2ccccc2F)cc1Cl	.	2	.	2	-1	3	.
OC(CCN1CCOCC1)(c1ccc(Cl)cc1)C1CCCCC1 (stereo not given)	8	11	-22	0	-20	-18	.
Cc1ccc(C(=O)NCC(=O)Nc2ccc(C)c(S(=O)(=O)Nc3ccc(Cl)cc3)c2)s1	.	-4	33	6	-10	-6	.
COc1cc(-c2cc(C(=O)Nc3ccc(S(=O)(=O)NCc4ccco4)cc3)c3ccccc3n2)cc(OC)c1OC	2	-4	-4	13*	-7	-2	4
CCOC(=O)c1c(C)[nH]c(C)c1C(=O)COC(=O)/C=C/c1ccc(Cl)cc1	1	16	19	12*	1	0	1
CCn1ccnc1CN1CCc2c([nH]c3ccccc23)C1CC(C)C (stereo not given)	.	3	.	2	9	-9	.
CN(C)S(=O)(=O)c1ccc(N2CCCC2)c(C(=O)Nc2nc3ccccc3s2)c1	4	4	15	4	-11	-12	.
CCC(C)n1cnc2c(c1=O)c1nc3ccccc3nc1n2-c1ccc2c(c1)OCCO2 (stereo not given)	5	5	-8	4	-4	-16	.
CCCCOc1ccc(/C=C/C(=O)OCC(=O)c2c(N)n(C)c(=O)n(C)c2=O)cc1OCC	.	-3	53	3	11	-4	.
CCOc1cc(/C=N/N=C2/NC(=O)C(CC(=O)O)S2)ccc1OS(=O)(=O)c1ccc(C)cc1 (stereo not given)	.	2	27	12*	3	4	2
CCOC(=O)c1ccc(NC(=O)Cn2ccc([N+](=O)[O-])n2)cc1	.	3	.	1	3	-5	.
CCOC(=O)c1sc(Nc2nc(OC)cc(OC)n2)nc1C	.	12	.	2	-8	-22	.
CCCCN(C)CCCNC(=O)c1cn(CC)c2ccc(S(=O)(=O)N3CCc4ccccc4C3)cc2c1=O	.	20	-100	-1	-30	-22	.
O=P(Cc1cc(Br)cc(Br)c1OCCO)(c1ccccc1)c1ccccc1	.	.	.	.	-16	-26	.
Oc1cccc(CCC2CCCCN2Cc2cn[nH]c2-c2ccc3c(c2)OCO3)c1 (stereo not given)	.	1	.	0	-7	-21	.
CC1N(C)c2cc(NC(=O)c3ccco3)ccc2C1(C)C (stereo not given)	13	8	.	0	-26	-15	.
CCOC(=O)C1=NN(c2ccccc2C)C2=NC(C)=C(C(=O)OC)C(c3cccc(OC)c3)N12 (stereo not given)	15	10	.	23*	-6	-6	3
CCCN1C(=O)/C(=C/c2ccc(C)s2)SC1=Nc1ccc(OC)cc1	4	16	.	21*	-8	3	2
COCCn1c(=NC(=O)c2sc3ccccc3c2Cl)sc2cc(S(N)(=O)=O)ccc21	5	9	-20	16*	-8	4	2
SMILES	NPY Y2 blocker	NPY-Y1 antag	Insulin prom inh	RAM inhibit	NPY1 pot ag	NPY2 pot ag	RAM efflux-def
COc1nc(-c2ccccc2)ccc1-c1noc(COc2ccccc2)n1	10	9	39	13*	-32	-13	4
CCOC(=O)c1c(NC(=O)CSc2nnc(-c3ccco3)o2)sc(C)c1C	13	12	-37	12*	25	-3	4
CCCN(CCC)S(=O)(=O)c1ccc(NC(=O)c2cc(C(=O)OC)cc([N+](=O)[O-])c2)cc1	-2	4	0	3	-25	-4	.
Cc1ccc(S(=O)(=O)N2CCOCC2)cc1NC(=O)COC(=O)C1COc2ccccc2O1 (stereo not given)	2	0	-60	0	5	0	.
CSc1nnc2c3ccccc3c3ccccc3c2n1	-1	5	3	13*	0	-9	3
Cc1cc(Br)ccc1SCC(=O)OCC(=O)NC1CCCC1	.	6	25	17*	-38	-18	2
COC(=O)c1cc(=O)n(Cc2ccc(F)cc2)c(=NCc2ccc(F)cc2)s1	.	0	0	14*	-1	2	3
COc1cc(/C=C/c2cc(C(=O)O)c3ccccc3n2)cc(OC)c1O	.	4	-18	12*	4	-6	5
C=CCN(CC=C)S(=O)(=O)c1ccc(NC(=S)NC(=O)c2ccc(-c3ccccc3)cc2)cc1	5	2	17	17*	-17	-14	4
COC(=O)c1cc(OC)nc2c1c(=O)n(C)c(=O)n2C	2	-6	9	2	13	-10	.
COc1cc(C(=O)N2CCN(c3ncnc4sc(C)c(C)c34)CC2)cc(OC)c1OC	-1	0	-152	0	13	9	.
Cc1cc(C)nc(N2CCC(C(=O)NCCc3ccc(F)cc3)CC2)n1	-1	-8	25	-1	-15	5	.
COc1ccc(C(Cl)=C(c2ccc(OC)cc2)c2ccc(OC)cc2)cc1	6	0	27	13*	7	1	6
COc1cccc(CN(Cc2ccco2)C(c2ccc(F)cc2)c2nnnn2C(C)(C)C)c1 (stereo not given)	22*	31*	-92	14*	7	1	3
CCOC(=O)c1ccc(COC(=O)c2ccc3c(c2)-c2ccccc2C3=O)cc1	0	-1	3	12*	-9	13	5
COC(=O)c1ccccc1NC(=O)C1CCN(C(=O)c2cc(OC)c(OC)c(OC)c2)CC1	3	2	0	2	-15	-3	.
C=CCn1c(SCc2csc(C)n2)nc2sc3c(c2c1=O)CCC(C)C3 (stereo not given)	8	4	-106	15*	-7	-19	2
CCSC1=N/C(=C\c2ccc3c(c2)OCO3)C(=O)S1	2	-1	50	15*	-29	-1	6
CN(C)c1ccc(CN(C(=O)c2ccc(Cl)c([N+](=O)[O-])c2)C2CCS(=O)(=O)C2)cc1 (stereo not given)	.	.	.	.	22	8	.
CCN(CC(O)CON=C1c2ccccc2-c2ccccc21)S(=O)(=O)c1ccc(Cl)cc1 (stereo not given)	4	9	.	20*	0	-3	4
Cn1nc(C(F)(F)F)c(/C=N/OC(=O)c2ccccc2)c1SCc1ccc(Cl)cc1	0	0	-100	12*	3	-11	4
COc1cccc(NC(=O)CCc2nc(-c3ccccc3F)no2)c1	8	5	0	1	-25	-24	.
